The test system of series [1] is Mus musculus. Put plainly: Antiinflammatory activity in C57BL/6 mouse assessed as inhibition of zymosan-induced total leukocyte recruitment in synovial cavity at 0.7 to 70 mg/kg, po administered 1 hr prior to zymosan challenge measured after 6 to 24 hrs by particle counting method. The class given is functional, organism-based. The gist of the method:
(§1)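 Male C57BL/6 mice, fasted overnight, dosed orally (vehicle saline/water, 200 μL) or i.p. 1 h before zymosan (500 μg in 25 μL saline, i.a., left knee). Knee swelling measured as change in transverse diameter from basal by digital caliper (mm). Synovial washes (PBS/EDTA) counted on a particle counter; differentials from May-Grünwald-Giemsa cytospins, cells ×10^5/cavity. Sampled at 6 and/or 24 h; seven mice/group.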

Series [2] relates to Mus musculus. Kind of series: Antiinflammatory activity in C57BL/6 mouse assessed as inhibition of zymosan-induced neutrophils recruitment in synovial cavity at 0.7 to 70 mg/kg, po administered 1 hr prior to zymosan challenge measured after 6 to 24 hrs by Grunwald-Giemsa-stained cytospin smear. The class given is functional, organism-based. In short, it runs like this: as §1

Series [3] concerns Mus musculus. Kind of series: Antiinflammatory activity in zymosan-induced C57BL/6 mouse pleurisy model assessed as reduction in neutrophil influx in thoracic cavity at 10 to 50 mg/kg, po administered 1 hr prior to zymosan challenge measured after 4 hrs using Grunwald-Giemsa-stained cytospin smear by light microscopy. Type of series: functional, organism-based. The gist of the method:
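Oral pretreatment 1 h before intrathoracic zymosan (100 μg/cavity in 100 μL saline). Cavities washed at 4 h with 1 mL PBS/10 mM EDTA. Total leukocytes counted on a particle counter, differentials from May-Grünwald-Giemsa cytospins (×10^6/cavity). Supernatant after 400g 10 min assayed for total protein by Bradford.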

The test system of series [4] is Mus musculus. Kind of series: Antiinflammatory activity in C57BL/6 mouse assessed as inhibition of zymosan-induced knee joint edema formation at 7 mg/kg, po administered 1 hr prior to zymosan challenge measured at 6 hrs relative to control. Type of series: functional. As to conditions: C57BL/6, Knee joint. In short, it runs like this: as §1
The test system of series [5] is Mus musculus. Put plainly: Antiinflammatory activity in C57BL/6 mouse assessed as inhibition of zymosan-induced knee joint edema formation at 7 mg/kg, po administered 1 hr prior to zymosan challenge measured at 24 hrs relative to control. The note with it: C57BL/6, Knee joint. The class given is functional. The gist of the method:
as §1

The test system of series [6] is Mus musculus. Kind of series: Antiinflammatory activity in C57BL/6 mouse assessed as inhibition of zymosan-induced neutrophil migration in articular cavity at 7 mg/kg, po administered 1 hr prior to zymosan challenge measured at 6 hrs relative to control. The class given is functional. The note with it: C57BL/6, po. In short, it runs like this:
as §1

Series [7] deals with Mus musculus. Kind of series: Antiinflammatory activity in C57BL/6 mouse assessed as inhibition of zymosan-induced neutrophil migration in articular cavity at 7 mg/kg, po administered 1 hr prior to zymosan challenge measured at 24 hrs relative to control. The class given is functional. The note with it: C57BL/6, po. In short, it runs like this: as §1
Series [8] concerns Mus musculus. Put plainly: Antiinflammatory activity in C57BL/6 mouse assessed as inhibition of zymosan-induced infiltration of inflammatory cells into synovial tissue at 7 mg/kg, po administered 1 hr prior to zymosan challenge measured at 6 to 24 hrs by hematoxylin and eosin staining-based optical microscopy. The class given is functional, organism-based. The gist of the method: (§2)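 Mice dosed orally or i.p. 1 h before i.a. zymosan (500 μg/cavity) or saline. Whole knees taken at 6 and 24 h from six mice, fixed in 10% formalin 48 h, decalcified in 10% EDTA/PBS 1−2 weeks, paraffin-embedded. 5 μm sections H&E-stained and examined by light microscopy. Parameter scores summed into an arthritis index; means ± SEM, two experiments.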

Series [9] relates to Mus musculus. Kind of series: Antiinflammatory activity in C57BL/6 mouse assessed as inhibition of zymosan-induced arthritis score at 7 mg/kg, po administered 1 hr prior to zymosan challenge measured at 6 to 24 hrs by hematoxylin and eosin staining-based optical microscopy. Type of series: functional, organism-based. In short, it runs like this: as §2
Series [10] relates to Mus musculus. Put plainly: Antiinflammatory activity in C57BL/6 mouse assessed as inhibition of zymosan-induced TNFalpha production in cell-free supernatant of knee joint synovial washes at 7 mg/kg, po administered 1 hr prior to zymosan challenge measured at 6 to 24 hrs by sandwich ELISA method. The class given is functional, organism-based. In short, it runs like this:
(§3)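 Male C57BL/6 mice (18−22 g), fasted overnight, dosed orally (in filtered water, 200 μL) or i.p. 1 h before i.a. zymosan (500 μg in 25 μL saline) into left knee; contralateral knee got vehicle. Synovial cavity washed twice with 150 μL PBS/10 mM EDTA at 6 and 24 h; washes spun 400g 10 min, 4 °C. Cytokines measured by sandwich ELISA, LTB4/PGE2 by EIA (pg/mL); six mice/group, two experiments.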
For orientation: In an ELISA, binding on a coated surface is turned into a signal by an enzyme label.

The test system of series [11] is Mus musculus. Put plainly: Antiinflammatory activity in C57BL/6 mouse assessed as inhibition of zymosan-induced PGE2 production in cell-free supernatant of knee joint synovial washes at 7 mg/kg, po administered 1 hr prior to zymosan challenge measured at 6 to 24 hrs by immunosorbent assay. Type of series: functional, organism-based. In short, it runs like this:
as §3

Series [12] can be described thus: Cytotoxicity against C57BL/6 mouse neutrophils assessed as cell viability at 100 uM after 2 hrs by lactate dehydrogenase assay relative to control. Type of series: toxicity, Neutrophil. The note with it: read-out: Activity. In short, it runs like this: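 Bone-marrow neutrophils from C57BL/6 mice, Percoll-purified (65%/72% interface, ~85-90% purity), plated at 1 × 10^5 cells/well; fresh medium with or without Tween 20 (3%) or compound (0.01−100 μM), quadruplicate; 2 h incubation. LDH released into supernatant measured, 20−30 min at room temperature, stopped with 1 N HCl; absorbance 490 nm minus 690 nm background.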

Series [13] in a line: Cytotoxicity against mouse J774A.1 cells assessed as cell viability at 0.01 to 100 uM after 20 hrs by Alamar Blue assay relative to control. The note with it: read-out: Activity. Type of series: toxicity, J774.A1. The gist of the method:
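J774A.1 cells at 2.5 × 10^5 cells/well, 24 h pre-incubation at 37 °C, 5% CO2; fresh medium with or without Tween 20 (3%) or compound (0.01−100 μM), quadruplicate; 20 h incubation, then Alamar Blue added for 4 h; fluorescence read at ex 555/em 585 nm.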
A general note: Alamar Blue is a resazurin reagent that responds to reducing activity.

Series [14] has as its system J774.A1. Put plainly: Antiinflammatory activity in mouse J774A.1 cells assessed as inhibition of zymosan and IFNgamma-induced COX2 expression at 1 to 10 uM preincubated for 1 hr followed by zymosan and IFNgamma addition measured after 24 hrs by Western blot analysis. Type of series: functional, cell-based. The gist of the method:
(§4)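 J774A.1 cells in six-well plates pretreated 1 h (0.1−10 μM) before zymosan (10 μg per 10^5 cells) and/or IFN-γ (25 U/mL) for 24 h. Lysates (Tris/NaCl/MgCl2/0.5% NP40 with protease inhibitors); 30 μg protein run on 7.5% SDS-PAGE, transferred to PVDF, probed for COX-2, iNOS and α-tubulin.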
(In general: Immunoblotting shows a protein as a band on a membrane.)

Series [15] has as its system J774.A1. Kind of series: Antiinflammatory activity in mouse J774A.1 cells assessed as inhibition of zymosan and IFNgamma-induced nitric oxide production at 10 uM preincubated for 1 hr followed by zymosan and IFNgamma addition measured after 24 hrs by colorimetric Griess test. The class given is functional, cell-based. In short, it runs like this:
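J774A.1 macrophages (1 × 10^5/well, RPMI/10% FBS) adhered 24 h, preincubated 1 h with compound (0.1−10 μM) or dexamethasone (1 μM), then stimulated with zymosan (10 μg per 10^5 cells) and/or IFN-γ (25 U/mL) for 24 h. Supernatant IL-6 by sandwich ELISA; nitrite by Griess reaction at 540 nm. Quadruplicate wells, two experiments.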

For series [16], the system named is J774.A1. Kind of series: Antiinflammatory activity in mouse J774A.1 cells assessed as inhibition of zymosan and IFNgamma-induced iNOS expression at 1 to 10 uM preincubated for 1 hr followed by zymosan and IFNgamma addition measured after 24 hrs by Western blot analysis. Type of series: functional, cell-based. In short, it runs like this: as §4

The source made the active and inactive calls. No cut-off for these calls is given here.

Usually inhibition in vivo stands for the share of the control response that was lost under treatment. Consider `COC(=O)c1cc(O)c(O)c(O)c1` [GALLIC ACID METHYL ESTER], for which the inhibition result in series [1], in [2], in series [8], in series [9], in series [10] and in series [11] was “Active” each time. In addition, the inhibition entry in series [14], in series [15] and in series [16] was “Active” each time. Besides, in [3], the result was Active. Moreover, the inhibition in vivo at 7 mg/kg in series [4] was 24%; in [5], 49%; in series [6] it was 64%; in series [7], 74%. In series [12], the viability at 2 h, 100 µM is at least 92%. The viability at 20 h, up to 100 µM in series [13] was at least 95%.

For the origin of these results see ChEMBL document CHEMBL3853307, “Anti-inflammatory Effect of Methyl Gallate on Experimental Arthritis: Inhibition of Neutrophil Recruitment, Production of Inflammatory Mediators, and Activation of Macrophages” (J Nat Prod, 2016).
